These results are taken from ChEMBL document CHEMBL1121619, “Demethyl analogues of psychoactive methoxyphenalkylamines: synthesis and serotonin receptor affinities” (J Med Chem, 1980).

SMILES strings stand for the structures.

Test [1] concerns the target T1, 5-hydroxytryptamine receptor 2B (Rattus norvegicus, UniProt P30994). As to the kind of experiment: Antagonistic against 5-hydroxytryptamine 2B receptor. The format is functional. As to conditions: read-out: pA2 (converted).
Test [2] has as its target T1, 5-hydroxytryptamine receptor 2B. Kind of test: Antagonistic activity against 5-hydroxytryptamine 2B receptor obtained from rat stomach fundus preparation. In kind it is functional, tissue-based. The conditions noted are these: read-out: pA2 (converted).
Test [3] deals with Rattus norvegicus. As to the kind of experiment: Compound was tested for its activity for maximal correct- drug lever responding at doses 2 mg/Kg in rat; Range 0-8%. In kind it is functional. The method, boiled down: (§1)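 Rats were trained in a two-lever drug discrimination procedure to tell 5-methoxy-N,N-dimethyltryptamine hydrogen oxalate (1.5 mg/kg) from saline. Each challenge dose was given to three to six rats, and the percentage of drug-lever responding was recorded.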

Test [4] has as its system Rattus norvegicus. Kind of test: Compound was tested for its activity for maximal correct- drug lever responding at doses 5 mg/Kg in rat; Range 0-8%. The format is functional. In short, it runs like this: as §1
Test [5] concerns Rattus norvegicus. Kind of test: Compound was tested for its activity for maximal correct- drug lever responding at doses 3 mg/Kg in rat; Range 0-8%. The format is functional. The method, boiled down: as §1
Test [6] addresses T1, 5-hydroxytryptamine receptor 2B. As to the kind of experiment: (§2) Antagonistic activity of corresponding methoxy compound against serotonin 5-HT receptor. The format is functional. The conditions noted are these: read-out: pA2 (converted).
The target of test [7] is Serotonin (5-HT) receptor. Described as §2. The format is functional.

T1 sequence (P30994 whole entry): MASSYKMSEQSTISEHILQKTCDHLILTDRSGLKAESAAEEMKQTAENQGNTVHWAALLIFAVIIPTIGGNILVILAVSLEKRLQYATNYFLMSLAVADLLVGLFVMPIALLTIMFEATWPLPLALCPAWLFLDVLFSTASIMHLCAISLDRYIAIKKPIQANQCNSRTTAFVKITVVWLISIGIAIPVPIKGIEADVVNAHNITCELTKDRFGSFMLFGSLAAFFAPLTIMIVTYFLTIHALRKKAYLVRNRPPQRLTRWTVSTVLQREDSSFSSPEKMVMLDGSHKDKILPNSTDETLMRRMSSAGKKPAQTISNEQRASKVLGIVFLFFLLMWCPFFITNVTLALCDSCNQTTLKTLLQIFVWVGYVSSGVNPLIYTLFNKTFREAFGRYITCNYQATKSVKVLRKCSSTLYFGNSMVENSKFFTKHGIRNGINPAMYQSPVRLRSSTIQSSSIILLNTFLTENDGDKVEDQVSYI

Consider `COc1ccc(CC(C)N)c(O)c1` (centres undefined), for which the Kb in test [1] was 2510 nM.

On to `COc1cc(C)c(O)cc1CC(C)N` (centres undefined), for which the Kb in test [2] is 12.3 nM; in test [1], 75.9 nM. The Activity with Rattus norvegicus [3], in the test with Rattus norvegicus [4] and in the test on Rattus norvegicus [5] was 0% in each case.

For `NCCc1ccc(O)cc1` [TYRAMINE], the Kb in test [6] is 7.94 µM.

Regarding `COc1cc(CC(C)N)c(O)cc1C` (centres undefined), the Kb in test [2] was 36.3 nM; in test [1], 75.9 nM.

`COc1cc(CC(C)N)ccc1O` (stereo not drawn) [3-O-METHYL-ALPHA-METHYLDOPAMINE]: the Kb in test [2] was 6460 nM; in test [1], 3550 nM.

In test [7], `NCCc1ccccc1O` had a pA2 of 5.52.

For the compound `COc1ccc(O)c(CC(C)N(C)C)c1` (centres undefined), the results for the Kb in test [2] and in test [1] were 166 nM and 316 nM, respectively.

Take `COc1ccc(CC(C)N)cc1O` (centres undefined): the Kb in test [2] was 135 nM; in test [1], 3550 nM.

Consider `COc1ccc(O)c(CC(C)N)c1` (centres undefined), for which the Kb is 100 nM in test [2] and 148 nM in test [1].

`COc1ccc(O)c(CCN)c1`: the Kb in test [2] is 79.4 nM; in test [1] it was 141 nM.

In the case of `COc1ccc(O)c(CCN(C)C)c1`, the Kb in test [2] was 145 nM; in test [1], 302 nM.

For `COc1ccc(OCc2ccccc2)c(CCN(C)C)c1`, the results for the Kb in test [2] and in test [1] were 3630 nM and 302 nM, respectively.

By pA2 is commonly meant the negative logarithm of the molar antagonist concentration that doubles the agonist concentration needed for the same response.
